# Assay results: ChEMBL document CHEMBL1135620, “Cyclosporins: structure-activity relationships for the inhibition of the human FPR1 formylpeptide receptor” (J Med Chem, 2002)
# Target: T1, fMet-Leu-Phe receptor (Homo sapiens, UniProt P21462)
# T1 sequence (P21462 whole entry): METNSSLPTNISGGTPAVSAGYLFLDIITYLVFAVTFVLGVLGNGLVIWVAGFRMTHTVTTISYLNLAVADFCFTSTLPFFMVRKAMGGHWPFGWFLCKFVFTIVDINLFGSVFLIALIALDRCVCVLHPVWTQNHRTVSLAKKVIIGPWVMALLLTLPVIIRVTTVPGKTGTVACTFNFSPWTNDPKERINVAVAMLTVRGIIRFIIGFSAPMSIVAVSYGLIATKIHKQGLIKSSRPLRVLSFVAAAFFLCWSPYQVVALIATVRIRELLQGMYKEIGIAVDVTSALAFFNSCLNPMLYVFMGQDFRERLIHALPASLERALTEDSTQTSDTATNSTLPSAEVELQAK
# Assay: Inhibitory activity against human formylpeptide receptor (FPR) of human leukemia HL-60 cells
# Assay type: cell-based
# Procedure, shortened: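 HL-60 cells differentiated 48 h with 0.2 mM dibutyryl cAMP, washed, then treated with 5 μM cytochalasin B (5–10 min, 37 °C). Stimulated 10 min with 30 nM f-MLF. N-acetyl-β-D-glucosaminidase release read at 410 nm on p-nitrophenyl substrate after spontaneous-release subtraction. Duplicate wells; IC20/IC50 as mean ± SD of independent experiments.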
IC50 [nM],IC50 (hl-60) [nM],Structure (SMILES)
3000,,C/C=C/C[C@@H](C)[C@@H](O)[C@H]1C(=O)N[C@@H](CC)C(=O)N(C)CC(=O)N(C)[C@@H](CC(C)C)C(=O)N[C@@H](C(C)C)C(=O)N(C)[C@@H](CC(C)C)C(=O)N[C@@H](C)C(=O)N[C@H](C)C(=O)N[C@@H](CC(C)C)C(=O)N(C)[C@@H](CC(C)C)C(=O)N(C)[C@@H](C(C)C)C(=O)N1C
2300,,C/C=C/C[C@@H](C)[C@@H](O)[C@H]1C(=O)N[C@@H]([C@@H](C)O)C(=O)N(C)CC(=O)N(C)[C@@H](CC(C)C)C(=O)N[C@@H]([C@@H](C)CC)C(=O)N(C)[C@@H](CC(C)C)C(=O)N[C@@H](C)C(=O)N[C@H](C)C(=O)N(C)[C@@H](CC(C)C)C(=O)N(C)[C@@H](CC(C)C)C(=O)N(C)[C@@H](C(C)C)C(=O)N1C
> 10000,,C/C=C/C[C@@H](C)[C@@H](O)[C@H]1C(=O)N[C@@H](CCC)C(=O)N(C)CC(=O)N(C)[C@@H](CC(C)C)C(=O)N[C@@H](CC(C)C)C(=O)N(C)[C@@H](CC(C)C)C(=O)N[C@@H](C)C(=O)N[C@H](C)C(=O)N(C)[C@@H](CC(C)C)C(=O)N(C)[C@@H](CC(C)C)C(=O)N(C)[C@@H](C(C)C)C(=O)N1C
> 10000,,C/C=C/C[C@@H](C)[C@@H](O)[C@H]1C(=O)N[C@@H](CC)C(=O)N(C)CC(=O)N(C)[C@@H](CC(C)C)C(=O)N[C@@H](C(C)C)C(=O)N(C)[C@@H](CC(C)C)C(=O)N[C@@H](C)C(=O)N[C@H](C)C(=O)N(C)[C@@H](CC(C)C)C(=O)N(C)[C@@H](CC(C)C)C(=O)N[C@@H](C(C)C)C(=O)N1C
> 5000,,CC/C=C/C[C@@H](C)[C@@H](O)[C@H]1C(=O)N[C@@H](CC)C(=O)N(C)CC(=O)N(C)[C@@H](C(C)C)C(=O)N[C@@H](C(C)C)C(=O)N(C)[C@@H](CC(C)C)C(=O)N[C@@H](C)C(=O)N[C@H](C)C(=O)N(C)[C@@H](CC(C)C)C(=O)N(C)[C@@H](CC(C)C)C(=O)N(C)[C@@H](C(C)C)C(=O)N1C
> 3000,,C/C=C/C[C@@H](C)[C@@H](O)[C@H]1C(=O)N[C@@H](C(C)C)C(=O)N(C)CC(=O)N(C)[C@@H](CC(C)C)C(=O)N[C@@H](C(C)C)C(=O)N(C)[C@@H](CC(C)C)C(=O)N[C@@H](C)C(=O)N[C@H](C)C(=O)N(C)[C@@H](CC(C)C)C(=O)N[C@@H](CC(C)C)C(=O)N(C)[C@@H](C(C)C)C(=O)N1C
> 3000,,C/C=C/C[C@@H](C)[C@@H](O)[C@H]1C(=O)N[C@@H]([C@@H](C)O)C(=O)N(C)CC(=O)N(C)[C@@H](CC(C)C)C(=O)N[C@@H](C(C)C)C(=O)N(C)[C@@H](CC(C)C)C(=O)N[C@@H](C)C(=O)N[C@H](C)C(=O)N(C)[C@@H](CC(C)C)C(=O)N[C@@H](CC(C)C)C(=O)N(C)[C@@H](C(C)C)C(=O)N1C
,> 10000,CC/C=C/C[C@@H](C)[C@@H](O)[C@H]1C(=O)N[C@@H](CC)C(=O)N(C)CC(=O)N(C)[C@@H](Cc2ccccc2)C(=O)N[C@@H](C(C)C)C(=O)N(C)[C@@H](CC(C)C)C(=O)N[C@@H](C)C(=O)N[C@H](C)C(=O)N(C)[C@@H](CC(C)C)C(=O)N(C)[C@@H](CC(C)C)C(=O)N(C)[C@@H](C(C)C)C(=O)N1C
6300,,CC/C=C/C[C@@H](C)[C@@H](O)[C@H]1C(=O)N[C@@H](CC)C(=O)N(C)CC(=O)N(C)[C@@H](CC(C)C)C(=O)N[C@@H](C(C)C)C(=O)N(C)[C@@H](CC(C)C)C(=O)N[C@@H](C)C(=O)N[C@H](CCCCN)C(=O)N(C)[C@@H](CC(C)C)C(=O)N(C)[C@@H](CC(C)C)C(=O)N(C)[C@@H](C(C)C)C(=O)N1C
9200,,C/C=C/C[C@@H](C)[C@@H](O)[C@H]1C(=O)N[C@@H](CC)C(=O)N(C)CC(=O)N(C)[C@@H](CC(C)C)C(=O)N[C@@H](C(C)C)C(=O)N(C)[C@@H](CC(C)C)C(=O)N[C@@H](C)C(=O)N[C@H](C)C(=O)N(C)[C@@H](CC(C)C)C(=O)N[C@@H](CC(C)C)C(=O)N(C)[C@@H](C(C)C)C(=O)N1C
> 10000,,C/C=C/C[C@@H](C)[C@@H](O)[C@H]1C(=O)N[C@@H](CCC)C(=O)N(C)CC(=O)N(C)[C@@H](CC(C)C)C(=O)N[C@@H](C(C)C)C(=O)N[C@@H](CC(C)C)C(=O)N[C@@H](C)C(=O)N[C@H](C)C(=O)N(C)[C@@H](CC(C)C)C(=O)N(C)[C@@H](CC(C)C)C(=O)N(C)[C@@H](C(C)C)C(=O)N1C
2200,,C/C=C/C[C@@H](C)[C@@H](O)[C@H]1C(=O)N[C@@H](C)C(=O)N(C)CC(=O)N(C)[C@@H](CC(C)C)C(=O)N[C@@H](C(C)C)C(=O)N(C)[C@@H](CC(C)C)C(=O)N[C@@H](C)C(=O)N[C@H](C)C(=O)N(C)[C@@H](CC(C)C)C(=O)N[C@@H](CC(C)C)C(=O)N(C)[C@@H](C(C)C)C(=O)N1C
> 10000,,CCC[C@@H]1NC(=O)[C@H](CC(C)C)N(C)C(=O)[C@H](C(C)C)N(C)C(=O)[C@H](CC(C)C)N(C)C(=O)[C@H](CC(C)C)N(C)C(=O)[C@@H](C)NC(=O)[C@H](C)NC(=O)[C@H](CC(C)C)N(C)C(=O)[C@H](C(C)C)NC(=O)[C@H](CC(C)C)N(C)C(=O)CN(C)C1=O
> 10000,,C/C=C/C[C@@H](C)[C@@H](O)[C@H]1C(=O)N[C@@H](CCC)C(=O)N(C)CC(=O)N(C)[C@@H](CC(C)C)C(=O)N[C@@H](C(C)C)C(=O)N(C)[C@@H](CC(C)C)C(=O)N[C@@H](C)C(=O)N[C@H](C)C(=O)N[C@@H](CC(C)C)C(=O)N(C)[C@@H](CC(C)C)C(=O)N(C)[C@@H](C(C)C)C(=O)N1C
,> 5000,C/C=C/C[C@@H](C)[C@@H](O)[C@H]1C(=O)N[C@@H](CC)C(=O)N(C)CC(=O)N[C@@H]([C@@H](C)CC)C(=O)N[C@@H](C(C)C)C(=O)N(C)[C@@H](CC(C)C)C(=O)N[C@@H](C)C(=O)N[C@H](C)C(=O)N(C)[C@@H](CC(C)C)C(=O)N(C)[C@@H](CC(C)C)C(=O)N(C)[C@@H](C(C)C)C(=O)N1C
> 10000,,CCCCCC[C@H]1C(=O)N[C@@H](CC)C(=O)N(C)CC(=O)N(C)[C@@H](CC(C)C)C(=O)N[C@@H](C(C)C)C(=O)N(C)[C@@H](CC(C)C)C(=O)N[C@@H](C)C(=O)N[C@H](C)C(=O)N(C)[C@@H](CC(C)C)C(=O)N(C)[C@@H](CC(C)C)C(=O)N(C)[C@@H](C(C)C)C(=O)N1C
2520,,C/C=C/C[C@@H](C)[C@@H](O)[C@H]1C(=O)N[C@@H](CC)C(=O)N(C)CC(=O)N(C)[C@@H](CC(C)C)C(=O)N[C@@H](C(C)C)C(=O)N(C)[C@@H](CC(C)C)C(=O)N[C@@H](C)C(=O)N[C@H](C)C(=O)N(C)[C@@H](CC(C)C)C(=O)N(C)[C@@H](CC(C)C)C(=O)N(C)[C@@H](C)C(=O)N1C
590,,C/C=C/C[C@@H](C)[C@@H](O)[C@H]1C(=O)N[C@@H]([C@@H](C)O)C(=O)N(C)CC(=O)N(C)[C@@H](CC(C)C)C(=O)N[C@@H](CC(C)C)C(=O)N(C)[C@@H](CC(C)C)C(=O)N[C@@H](C)C(=O)N[C@H](C)C(=O)N(C)[C@@H](CC(C)C)C(=O)N[C@@H](CC(C)C)C(=O)N(C)[C@@H](C(C)C)C(=O)N1C
> 10000,,CC/C=C/C[C@@H](C)[C@@H](O)[C@H]1C(=O)N[C@@H](C(C)C)C(=O)N(C)CC(=O)N(C)[C@@H](CC(C)C)C(=O)N[C@@H](C(C)C)C(=O)N(C)[C@@H](CC(C)C)C(=O)N[C@@H](C)C(=O)N[C@H](C)C(=O)N(C)[C@@H](CC(C)C)C(=O)N(C)[C@@H](CC(C)C)C(=O)N(C)[C@@H](C(C)C)C(=O)N1C

Structure (SMILES),IC50 [nM],IC50 (hl-60) [nM]
C/C=C/C[C@@H](C)[C@@H](O)[C@H]1C(=O)N[C@@H]([C@@H](C)O)C(=O)N(C)CC(=O)N(C)[C@@H](CC(C)C)C(=O)N[C@@H](C(C)C)C(=O)N(C)[C@@H](CC(C)C)C(=O)N[C@@H](C)C(=O)N[C@](O)(C(C)C)C(=O)N(C)[C@@H](CC(C)C)C(=O)N[C@@H](CC(C)C)C(=O)N(C)[C@@H](C(C)C)C(=O)N1C,2500,
C/C=C/C[C@@H](C)[C@@H](O)[C@H]1C(=O)N[C@@H]([C@@H](C)O)C(=O)NCC(=O)N(C)[C@@H](CC(C)C)C(=O)N[C@@H](CC(C)C)C(=O)N(C)[C@@H](CC(C)C)C(=O)N[C@@H](C)C(=O)N[C@](O)(C(C)C)C(=O)N(C)[C@@H](CC(C)C)C(=O)N[C@@H](CC(C)C)C(=O)N(C)[C@@H](C(C)C)C(=O)N1C,300,
C/C=C/C[C@@H](C)[C@@H](O)[C@H]1C(=O)N[C@@H]([C@@H](C)O)C(=O)N(C)CC(=O)N[C@@H](CC(C)C)C(=O)N[C@@H](CC(C)C)C(=O)N(C)[C@@H](CC(C)C)C(=O)N[C@@H](C)C(=O)N[C@](O)(C(C)C)C(=O)N(C)[C@@H](CC(C)C)C(=O)N[C@@H](CC(C)C)C(=O)N(C)[C@@H](C(C)C)C(=O)N1C,560,
C/C=C/C[C@@H](C)[C@@H](O)[C@H]1C(=O)N[C@@H]([C@@H](C)O)C(=O)N(C)CC(=O)N(C)[C@@H](CC(C)C)C(=O)N[C@@H]([C@@H](C)CC)C(=O)N(C)[C@@H](CC(C)C)C(=O)N[C@@H](C)C(=O)N[C@](O)(C(C)C)C(=O)N(C)[C@@H](CC(C)C)C(=O)N[C@@H](CC(C)C)C(=O)N(C)[C@@H](C(C)C)C(=O)N1C,750,
C/C=C/C[C@@H](C)[C@@H](O)[C@H]1C(=O)N[C@@H]([C@@H](C)O)C(=O)N(C)CC(=O)N(C)[C@@H](CC(C)C)C(=O)N[C@@H](CC(C)C)C(=O)N(C)[C@@H](CC(C)C)C(=O)N[C@@H](C)C(=O)N[C@](O)(C(C)C)C(=O)N(C)[C@@H](CC(C)C)C(=O)N[C@@H](CC(C)C)C(=O)N(C)[C@@H](C(C)C)C(=O)N1C,570,
CC(C)C[C@@H]1NC(=O)[C@H](CC(C)C)N(C)C(=O)[C@@](O)(C(C)C)NC(=O)[C@H](C)NC(=O)[C@H](CC(C)C)N(C)C(=O)[C@H](CC(C)C)NC(=O)[C@H](CC(C)C)N(C)C(=O)CN(C)C(=O)[C@H]([C@@H](C)O)NC(=O)[C@H]([C@H](O)[C@H](C)C/C=C/CO)N(C)C(=O)[C@H](C(C)C)N(C)C1=O,1480,
